From article PMC11109934 (RSC Medicinal Chemistry, 2024)

Legend:
GL261-Luc cells = assay: xCELLigence real time monitoring of cell proliferation, GL261-Luc; assay type: cell-based, mouse; details: for reduction of cell index: 72 hours
BxPC3 cells = assay: xCELLigence real time monitoring of cell proliferation, BxPC3; assay type: cell-based, human
[1] = test system: primary cultured mouse astrocytes; assay: xCELLigence real time monitoring of cell proliferation, primary mouse astrocytes; assay type: cell-based; details: for reduction of cell index: primary cultured mouse astrocytes, after 72 hours
[2] = test system: caspase 3/7 activation in GL261-Luc cells; assay: Caspase 3/7 assay, GL261-Luc; assay type: cell-based, mouse; details: 72 hours; for increase in caspase 3/7 activation (apoptosis): 256 μM
In short: (§1)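 BxPC3 (5 × 10^3/well) or GL261-Luc (3 × 10^3/well) cells in DMEM, 10% FBS, 1% pen-strep-glutamine. After 24 h, exposed to test compound for 72 h in medium with 0.1% DMSO final. CellEvent caspase-3/7 green reagent added for 1 h at 37 °C. Whole-well fluorescence imaged (Ex 488/Em 520). Cells then fixed (3.7% PFA), permeabilised (0.3% Triton X-100), BSA-blocked and stained with CellTag 700 (Ex 685/Em 720). Caspase signal normalised to cell number, then expressed as fold over control. At least 3 independent experiments, at least 4 replicates each.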

[3] = test system: BxPC3 human pancreatic cancer cells; assay: CyQUANT viability assay, BxPC3; assay type: cell-based; details: 72 hours, compared to the control
In short: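 BxPC3 cells (DMEM, 10% FBS, 1% pen-strep-glutamine; passages 10–20) were seeded at 5 × 10^3/well. After 24 h they were exposed to test compound for 72 h, with 0.1% DMSO final. Medium was removed, then CyQUANT Direct nucleic acid stain plus background suppressor in HBSS was added for 1 h at 37 °C. Whole-well fluorescence was laser-scanned (Ex 488/Em 520, 100 μm pixels) and normalised to control (100% viability). At least 3 independent experiments, at least 4 replicates each.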

[4] = test system: caspase 3/7 activation in BxPC3 cells; assay: Caspase 3/7 assay, BxPC3; assay type: cell-based, human; details: 72 hours; for increase in caspase 3/7 activation (apoptosis): 256 μM
In short: as §1

[5] = BxPC3 cells, 128 μM, after 72 hours, compared to the control
[6] = 128 μM, normalised to cell number (CellTag 700)

SMILES | reduction of cell index (BxPC3 cells; BxPC3 cells, 256 μM, 72 hours) | reduction of cell index ([1]; 256 μM) | reduction of cell index (GL261-Luc cells; 256 μM) | increase in caspase 3/7 activation (apoptosis) [2] | reduction of viability (CyQUANT) ([3]; 256 μM) | increase in caspase 3/7 activation (apoptosis) [4] | reduction of cell index (BxPC3 cells; [5]) | reduction of cell index ([1]; 128 μM) | reduction of cell index (GL261-Luc cells; 128 μM) | reduction of viability (CyQUANT) ([3]; 128 μM) | other results
Oc1cccc2ccccc12 [1-naphthol, 1-Naphthol] | – | – | – | – | – | – | – | – | – | – | time until cytotoxicity began (GL261-Luc cells; 128 μM): 28 h
CC(C)OC(=O)[C@H](C)N [L-alanine isopropyl ester] | no significant effect | 11–17% | no significant effect | no significant increase | no significant effect | no significant increase | – | – | – | – | –
OCc1ccccc1O [salicyl alcohol] | – | – | – | – | – | – | no significant effect | 11–17% | no significant effect | no significant effect | increase in caspase 3/7 activation [2, 6]: no effect; increase in caspase 3/7 activation [4, 6]: no effect
Oc1ccc2ccccc2c1 [2-naphthol] | – | – | – | – | – | – | – | – | – | – | activity in real-time xCELLigence experiments (BxPC3 cells; 16 μM): notable activity; time until cell index declined (BxPC3 cells; BxPC3 cells, 128 μM): 8 h; ED50 (cell index) (BxPC3 cells; BxPC3 cells, 72-hour exposure time, xCELLigence): 21 µM; fold greater cytotoxicity than 1-naphthol (BxPC3 cells; BxPC3 cells, real time xCELLigence monitoring): 4 fold; time until cell index declined ([1]; primary cultured astrocytes, 128 μM): ≤ 4 h
Oc1ccccc1 [phenol] | – | – | – | – | – | – | no significant effect | 11–17% | no significant effect | no significant effect | –
C[C@H](N)C(=O)OCc1ccccc1 [L-alanine benzyl ester] | no significant effect | 11–17% | no significant effect | no significant increase | no significant effect | no significant increase | – | – | – | – | –
